From PubChem
Most compounds without a hit are left out; they make up all but 2.5% or so of the library.
TRPC4 block: blocks the mouse TRPC4 cation channel. B-score at 10 µM. Q9QUQ5. AID 2247. 300,000 compounds, 0.39% hits. HEK293 TRPC4beta/mu-opioid, DAMGO-evoked Fluo4 calcium flux; stronger effect = lower value;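 active = B-score over 3 SD under the library average, no early fluorescence shift, positive overall ratio signal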
Target sequence (Q9QUQ5 whole entry, looked up): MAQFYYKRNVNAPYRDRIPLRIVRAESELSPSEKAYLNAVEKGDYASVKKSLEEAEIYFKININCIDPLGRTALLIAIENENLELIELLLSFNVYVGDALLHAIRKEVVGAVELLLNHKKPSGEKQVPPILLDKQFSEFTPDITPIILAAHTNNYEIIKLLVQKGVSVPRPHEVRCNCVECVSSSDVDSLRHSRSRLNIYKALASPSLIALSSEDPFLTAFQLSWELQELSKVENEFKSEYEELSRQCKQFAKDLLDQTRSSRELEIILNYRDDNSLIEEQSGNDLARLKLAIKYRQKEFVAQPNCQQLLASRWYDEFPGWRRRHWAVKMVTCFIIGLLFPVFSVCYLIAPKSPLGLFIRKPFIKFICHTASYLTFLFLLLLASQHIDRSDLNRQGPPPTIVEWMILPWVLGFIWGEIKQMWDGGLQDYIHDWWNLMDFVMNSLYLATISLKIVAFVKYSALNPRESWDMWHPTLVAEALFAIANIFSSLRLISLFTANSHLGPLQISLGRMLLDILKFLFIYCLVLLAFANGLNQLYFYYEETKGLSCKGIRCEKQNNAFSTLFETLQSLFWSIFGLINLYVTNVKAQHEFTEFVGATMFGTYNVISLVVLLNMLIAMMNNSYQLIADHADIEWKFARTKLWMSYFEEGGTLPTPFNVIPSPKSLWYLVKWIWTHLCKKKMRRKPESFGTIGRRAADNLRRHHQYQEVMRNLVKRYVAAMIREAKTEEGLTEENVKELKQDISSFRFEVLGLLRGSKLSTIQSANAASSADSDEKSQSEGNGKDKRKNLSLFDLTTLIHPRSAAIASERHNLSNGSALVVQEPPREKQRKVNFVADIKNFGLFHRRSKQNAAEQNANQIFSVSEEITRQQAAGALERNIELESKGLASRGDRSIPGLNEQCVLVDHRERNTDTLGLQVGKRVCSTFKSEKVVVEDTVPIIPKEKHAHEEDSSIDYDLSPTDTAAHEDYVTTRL
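Assay system: Stable TRPC4beta/mu-opioid receptor HEK293 cells | Reagent: DAMGO in two steps, submaximal then maximal | Compound dosing: Single concentration per test compound | Signal: Fluo4 Ca2+ flux fluorescence | Evaluation: Per-well B score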
TRPC4 act: opens the mouse TRPC4 cation channel | HEK293 TRPC4beta/mu-opioid, Fluo4 calcium fluorescence; stronger effect = higher value | B-score at 10 µM | Q9QUQ5 | 310,000 compounds, 0.49% hits;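 active = B-score above 5 SD of library B-scores, and initial fluorescence ratio not above library mean plus 5 SD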;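 note: positive B-score marks a calcium rise read as TRPC4 activation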
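Technique: kinetic Fluo4 calcium fluorescence; Test system: TRPC4beta and mu-opioid receptor HEK293 stable cells; Measure: B-scored integrated calcium fluorescence ratio; Benchmarks: low control buffer alone, high control maximal DAMGO; Schedule: 45 min room-temperature Fluo4 loading, 110 s read.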
TRPC4 potent: allosterically enhances the mouse TRPC4 cation channel | Q9QUQ5 | HEK293 TRPC4beta/mu-opioid, DAMGO EC20, Fluo-4 Ca2+ flux; stronger effect = higher value | B-score at 10 µM | 310,000 compounds, 0.42% hits | AID 2227;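 active = B-score of calcium response area above 5 SD of library B-scores, with initial fluorescence ratio within 5 SD of library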
Platelet DG rel: modulates dense granule release in human platelets. human platelet-rich plasma, SFLLRN dense granule ATP release, luminescence. inhibition, %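 (compounds screened at 7.5 µM in platelet-rich plasma)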. 300,000 compounds, 0.22% hits. AID 1663;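 active = mean replicate score, as percent of positive control, at or above 50; inconclusive = mean below 50 but at least one replicate at or above 50; inactive = mean and every replicate below 50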
TRPC6 activator: mouse TRPC6 channel activation | Q61143 | HEK293-TRPC6 membrane potential dye fluorescence; stronger effect = higher value | B-score at 10 µM | 310,000 compounds, 0.13% hits;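 active = B-score of the integrated fluorescence ratio above library mean plus 3 SD, and starting fluorescence ratio within library mean plus 5 SD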;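 note: higher score means more depolarization so channel activation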
TRPC6 inhibitor: inhibitors of mouse TRPC6 channel | Q61143 | HEK293-TRPC6, membrane potential dye, ACh-evoked depolarization; stronger effect = lower value | 310,000 compounds, 1.1% hits | B-score at 10 µM | AID 2553;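 active = B-score under library mean minus 3 SD, initial fluorescence not abnormally high, positive integrated signal ratio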;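 note: B-score derived from integrated fluorescence ratio over the kinetic read; more negative B-score means stronger inhibition of depolarization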
Each line names hits and unclear results; the compound was inactive in the other large screens.

O=Cc1cn(CC(=O)N2CCc3ccccc32)c2ccccc12	none
CCCCn1c(SCC(=O)N2c3ccccc3Sc3ccccc32)nc2c1c(=O)n(C)c(=O)n2C	TRPC4 potent 117
COCCN1CC(O)=C(c2nc3ccccc3c(=O)[nH]2)C1=N	none
COc1ccc(CCNC(=O)CCNC(=O)c2ccco2)cc1OC	none
CCc1ccc(C(=O)OCC(=O)c2c(N)n(CC(C)C)c(=O)n(C)c2=O)cc1	none
CCCN(c1nc(C)cc(OC)n1)S(=O)(=O)c1ccccc1	TRPC4 block -5
CCOC(=O)N1CCN(C(=O)CCCN2C(=O)CSc3nc(C)cc(C)c32)CC1	Platelet DG rel 53
COc1ccccc1N1CCN(C(c2cccs2)C(C)NC(=O)c2ccco2)CC1 (configuration not stated)	TRPC4 act 103
Cc1cccc(CS(=O)(=O)Cc2ccc(C(=O)NC3CCCCC3)o2)c1	none
CCN(CC)c1ccc(S(=O)(=O)N2CCOCC2)cc1NC(=O)CSc1nnc(N)s1	none
O=C(O)/C=C/c1ccc(S(=O)(=O)Nc2ccccc2C(=O)Nc2ccc(F)cc2)cc1	none
CCOC(=O)Cc1csc(NC(=O)NC2(C(F)(F)F)Oc3cc(Cl)c(Cl)cc3O2)n1	TRPC4 block -7
CN(CCCNC(=O)c1ccc(/C=N/O)nc1)CCCN(C)Cc1ccccc1	TRPC4 potent 13
Cc1cccc(Oc2nc3ccccn3c(=O)c2/C=C(\C#N)C(=O)NC2CCS(=O)(=O)C2)c1 (configuration not stated)	none
CCOc1cccc(CN2CCC(Oc3ccc(C(=O)NCc4ccccn4)cc3)CC2)c1	none
COC(=O)C(NC(=O)C(C)NC(=O)OCc1ccccc1)C(C)C (configuration not stated)	none
O=C(COC(=O)Cn1cnc2ccccc2c1=O)Nc1ccccc1Sc1ccc(Cl)cc1	TRPC4 block -5
CCCSc1cc(N)cc([N+](=O)[O-])c1	TRPC4 block -5
Cc1ccc(NC(=O)Cn2cnc3c(oc4nc5c(cc43)COC(C)(C)C5)c2=O)cc1	none
CCCCn1c(N)c(N(Cc2ccccc2OC)C(=O)C(C)Oc2ccc(Cl)cc2)c(=O)[nH]c1=O (configuration not stated)	Platelet DG rel 53
Cc1cccc(NC(=S)NCC(c2ccccc2)N(C)C)c1 (configuration not stated)	TRPC4 act 231
O=C(c1cccc(C(F)(F)F)c1)C1CCCN(Cc2ccc(OCCO)cc2)C1 (configuration not stated)	none
Cc1ccc(-c2nnc(SCC(=O)NNC(=O)COc3cccc(C)c3)n2C)cc1	none
Cc1ccccc1N=CC1=C(O)c2ccccc2C1=O	Platelet DG rel 58
Cc1ccc2occ(/C=N/NC(=O)[C@@H](N)Cc3ccccc3)c(=O)c2c1	TRPC4 potent 12
O=C(O)Cn1cc(/C=c2/sc3nc4ccccc4n3c2=O)c2ccccc21	none
COCCn1c(CN2CCN(C(c3ccccc3)c3ccccc3)CC2)nc2c1c(=O)n(C)c(=O)n2C	none
Cc1cc2c(cc1S(=O)(=O)N1CCOCC1)NC(=O)CO2	none
CCOC(=O)COc1ccc2c(c1)c(C(C)=O)c(C)n2-c1ccc(OC)cc1	none
O=c1c2c(-c3ccc([N+](=O)[O-])cc3)ccnc2[nH]n1-c1ccccc1	none
O=C(CCN1CCCCC1=O)NC1CCCN(Cc2ccc(Cl)cc2)C1 (configuration not stated)	TRPC4 potent 14
Fc1ccc(CN2CCCCCCC2)cc1	none
O=C(/C=C/c1ccc(F)cc1)NNC(=O)CCN1CCN(Cc2ccccc2)CC1	TRPC4 act 50
O=C(N/N=C/C(Br)=C/c1ccccc1)c1ccccc1[N+](=O)[O-]	TRPC4 potent 12
COc1ccc(S(=O)(=O)Nc2ncccc2C)c2ccccc12	TRPC4 potent 11
Clc1cccc(OCCCN2CCCC2)c1Cl	none
CC(=O)OC(c1nc2ccccc2c(=O)n1C1CC2(OC1=O)c1ccccc1N1C(=O)C(C)(C)N(O)C12)C(C)C (configuration not stated)	TRPC4 act 83
COc1ccc(-n2nc(C(=O)NCC(=O)NCCCN3CC(C)CC(C)C3)c3ccccc3c2=O)cc1Cl (configuration not stated)	TRPC4 act 128
CCOc1ccc(-n2c(SCC(=O)O)nc3sc4c(c3c2=O)CCCC4)cc1	TRPC4 potent 16 (no result: Platelet DG rel)
Cc1ccc(NC(=O)c2cc(C(=O)Nc3ccc(C)cc3)n(C)n2)cc1	none
Cc1n[nH]c(C)c1CCCCOc1ccccc1	TRPC4 block -7
Cc1cccc(OCC(=O)N(C)CCc2ccccn2)c1	TRPC4 act 54
O=C(c1ccc2c(=O)n(Cc3ccccc3)c(=S)[nH]c2c1)N1CCOCC1	none
COC(=O)c1ccc(Nc2cc(C)nc3ccccc23)cc1	TRPC4 block -6
CCN(C(=O)c1ccc(S(=O)(=O)N2CCCC2)cc1)C1CCS(=O)(=O)C1 (configuration not stated)	none
Cc1nnsc1S(=O)c1ccccc1Cl (configuration not stated)	none
CCOC(=O)C1=C(CC)Nc2ccccc2N/C1=N\S(=O)(=O)c1cc(Br)ccc1Br	none
NC(=O)c1nsc(C(=O)N(Cc2ccc(F)cc2)C(C(=O)NCC2CCCO2)c2ccc(O)cc2)c1N (configuration not stated)	TRPC4 block -10
O=C(Cc1cccs1)Nc1nc(-c2ccc(F)cc2F)cs1	TRPC4 potent 85
CCCC1=C(C(=O)OCC)C(c2cc(Cl)cc(OC)c2OCC(=O)OCC)NC(=O)N1 (configuration not stated)	TRPC4 potent 22 (no result: Platelet DG rel)
COc1cc(OC)cc(C(=O)NC2CCCN(Cc3ccc(Cl)cc3)C2)c1 (configuration not stated)	TRPC4 act 92
OC1(c2cccs2)CN(c2ccc(Br)cc2)C2=[N+]1CCCS2 (configuration not stated)	none
O=C(CCN1CCN(CCO)CC1)Nc1cccc(Br)c1	none
Cc1c(OCC(=O)NC2CCN(Cc3ccccc3)CC2)ccc2c3c(c(=O)oc12)CCC3	TRPC4 potent 11
Cc1cc(C(=O)COc2cccnc2[N+](=O)[O-])c(C)n1Cc1cccs1	none
CC(=O)c1ccc(N2CCN(S(=O)(=O)c3ccc4c5c3CC(=O)N5CC(C)S4)CC2)cc1 (configuration not stated)	none
O=C(Nc1c(C(=O)N2CCOCC2)cnn1-c1ccccc1)c1ccc(F)cc1	none
N=c1c2c(-c3ccccc3)c(-c3ccccc3)n(Cc3ccco3)c2ncn1Cc1ccco1	TRPC4 act 46
Cc1ccccc1OCCCCc1c(C)n[nH]c1C	TRPC4 block -6
Cc1cc(OC(=O)c2cccc(Br)c2)c([N+](=O)[O-])c(=O)[nH]1	none
